# MrgX1 allo act: allosterically activates human MrgX1 receptor signaling | Q96LB2 | MrgX1-HEK293, Fluo-4 calcium flux, FDSS; hits give high values | B-score at 10 µM | 310,000 compounds, 0.63% hits | AID 588675;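 active means plate-corrected calcium response at least 3 library SD above typical, normal starting fluorescence, not activating the receptor alone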;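 further: compound read alongside a low EC10 to EC30 dose of BAM8-22 agonist; peak minus trough fluorescence over baseline measured at the second addition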
# Target sequence (Q96LB2 whole entry, looked up): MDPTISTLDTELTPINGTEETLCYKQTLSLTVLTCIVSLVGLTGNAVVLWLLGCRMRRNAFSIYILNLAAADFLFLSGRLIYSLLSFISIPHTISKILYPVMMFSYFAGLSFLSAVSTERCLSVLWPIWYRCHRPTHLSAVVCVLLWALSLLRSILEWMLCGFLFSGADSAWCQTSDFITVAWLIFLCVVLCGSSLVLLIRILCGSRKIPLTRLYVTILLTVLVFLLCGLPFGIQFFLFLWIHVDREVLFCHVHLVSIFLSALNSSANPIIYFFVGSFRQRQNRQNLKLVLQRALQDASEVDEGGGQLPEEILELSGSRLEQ
# MrgX1 antagonist: human MrgX1 receptor antagonism, primary screen; Q96LB2; MRGX1-HEK293 calcium flux, Fluo-4, BAM8-22 antagonism; hits give low values; B-score at 10 µM; 310,000 compounds, 1.3% hits;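 active means calcium-response B-score plate-corrected more than 3 library SD below zero, starting fluorescence within 5 deviations, no agonist response on first addition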;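 further: peak minus trough fluorescence over baseline after final BAM8-22 challenge near maximal dose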
# RGS4 pot: RGS4 potentiation or activation; HEK293 M3R/inducible RGS4, carbachol calcium flux Fluo4; hits give low values; 310,000 compounds, 0.92% hits; B-score at 10 µM; AID 463111;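 active means B-score of the integrated calcium signal more than 4 SD below the library mean, with starting fluorescence not abnormally high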;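 further: negative B-score means reduced calcium response which marks RGS4 activation or potentiation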
#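 System: HEK293 FlpIn-TREx cells, stable M3R, doxycycline-inducible RGS4. Timing: overnight RGS4 induction, 30 min dye load 37 °C, 20 min compound RT. Also added: carbachol, ECmax concentration. Measured by: Fluo4 fluorescence kinetic imaging of calcium. Evaluation: integrated calcium ratio converted to B score.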
# MrgX1 agonist: activates human MrgX1 receptor signaling; Q96LB2; MrgX1-HEK293 cells, Fluo-4 calcium fluorescence, agonist mode; hits give high values; B-score at 10 µM; 310,000 compounds, 0.44% hits; AID 588627;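 active means calcium response B-score plate-corrected fluorescence ratio at least 3 library SD, with starting fluorescence B-score inside 5 SD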
#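 Assay system: MrgX1-expressing HEK293 cells / Amount: fifteen thousand cells per well / Doses: test compound in the initial addition of three / Timing: cells plated overnight, dye loaded 0.5 h 37 °C, 0.5 h room temperature / Technique: kinetic calcium dye fluorescence, Fluo-4 NW / Control set: positive and negative controls per plate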
# RGS4 inh: inhibitors of human RGS4 | 310,000 compounds, 0.45% hits | HEK293 M3R/RGS4 inducible, Fluo-4 calcium flux; hits give high values; triggered by carbachol at its EC20 | P49798 | AID 463165 | B-score at 10 µM;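 active means B-score, a plate-corrected calcium signal, over three deviations above library mean, with baseline fluorescence within five deviations of library mean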;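 further: RGS4 expression induced by doxycycline in cells with stable M3 receptor; B-score is computed from the integrated fluorescence ratio over baseline after carbachol; higher B-score means a larger calcium signal and so more RGS4 inhibition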
# Target sequence (P49798 whole entry, looked up): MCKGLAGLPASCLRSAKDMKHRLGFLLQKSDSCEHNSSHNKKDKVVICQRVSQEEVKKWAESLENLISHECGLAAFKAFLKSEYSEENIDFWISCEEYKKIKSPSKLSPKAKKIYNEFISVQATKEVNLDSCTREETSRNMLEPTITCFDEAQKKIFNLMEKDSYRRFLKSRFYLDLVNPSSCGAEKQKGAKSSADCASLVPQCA
# RGS4 block valid: RGS4 inhibitor validation; HEK293 M3R/RGS4, carbachol calcium Fluo-4 fluorescence; carbachol added at its EC20; 0 = buffer wells, 100 = carbachol control; calcium response, % at 10 µM; shares compounds with RGS4 inh; 1,700 compounds, 65% hits;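 active means duplicate-averaged calcium response above the buffer-only control mean plus 5 SD of those controls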;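 further: integrated fluorescence ratio F max minus min over baseline F0; higher response in RGS4-induced cells means RGS4 inhibition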
# M3R Ca ctr: counter-screen for RGS4 inhibitors: effect in non-induced cells. HEK293 M3R non-induced, carbachol calcium Fluo-4; submaximal (EC20) carbachol stimulus; buffer wells 0%, carbachol control wells 100%. 1,900 compounds, 20% hits. activity (percent), % at 10 µM. shares compounds with RGS4 inh; call rule not given here;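 further: RGS4 induction absent so cells express M3R without RGS4; higher means more calcium signal and flags a non-specific hit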
# M3R basal Ca ctr: second RGS4 inhibitor counter-screen in uninduced cells lacking carbachol | AID 493001 | calcium response (agonist-mode artifact), % at 10 µM | HEK293 M3R/RGS4 non-induced, Fluo-4 calcium, no carbachol; normalised: buffer wells 0%, carbachol wells 100% | shares compounds with RGS4 inh | 1,900 compounds, 22% hits;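 active means duplicate-averaged calcium rise in uninduced cells above buffer wells' mean plus 5 SD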
# Numbers without * were called inactive; i = inactive; · = no result given. An excerpt weighted towards active compounds, which were near 3.5% of everything screened.
SMILES,MrgX1 allo act,MrgX1 antagonist,RGS4 pot,MrgX1 agonist,RGS4 inh,RGS4 block valid,M3R Ca ctr,M3R basal Ca ctr
CCOCCCNC1=C(Cl)C(=O)c2ccccc2C1=O,i,i,i,i,5.55*,30.0%*,i,i
CC1(C)CC(=O)C(C(C2=C(O)CC(C)(C)CC2=O)c2cccc(O)c2)C(=O)C1 (stereo unspecified),i,i,·,i,·,·,·,·
CCN1CCCC1CNC(=O)c1cc(OC)c(OC)c(OC)c1 (stereo unspecified),i,i,i,i,i,·,·,·
CC(=O)Oc1ccc2ccccc2c1C(NC(=O)Cc1ccccc1)c1ccccc1 (stereo unspecified),i,i,i,i,5.47*,14.5%*,29.5%*,i
NC(=O)CC(NC(=O)Cc1ccc(Cl)cc1)c1ccc(NC2CCCCCCC2)c([N+](=O)[O-])c1 (stereo unspecified),i,i,i,i,4.68*,11.0%*,i,i
Cc1ccc(C(=O)/C=C/N(C)C)o1,i,i,i,i,i,·,·,·
COc1ccc(-c2c(-c3ccc(OC)c(C)c3O)n[nH]c2C)cc1,i,i,i,i,i,·,·,·
CCOC(=O)c1c(-c2ccc(C)o2)csc1NC(=S)NC(=O)N(C)C,i,i,i,i,20.5*,i,i,i
Cc1ccc(NC(=S)N/N=C/c2c(C)[nH]c3ccccc23)cc1,i,i,i,i,4.93*,6.5%*,i,12.0%*
O=C(CCN1CCOCC1)c1ccc(Cl)cc1,i,i,i,i,11.7*,17.0%*,56.0%*,25.0%*
CC1CC(C)CN(S(=O)(=O)N2CCCC(C(=O)NCCc3ccccc3)C2)C1 (stereo unspecified),i,i,i,i,i,·,·,·
O=C(NC1CC(=O)N(c2ccc(Cl)cc2)C1)N1CCN(C(=O)c2ccco2)CC1 (stereo unspecified),i,i,i,i,i,·,·,·
CCN(CC)C(=O)NC(c1ccc(C)c(F)c1)C(Cl)(Cl)Cl (stereo unspecified),i,i,i,i,i,·,·,·
O=C(CSC1=NS(=O)(=O)c2ccccc2N1)N1CCCCC1,i,i,i,i,i,·,·,·
COc1ccc(C(=O)/C=C/c2cc(C(=O)O)cc3c2OCOC3)c(O)c1,i,i,i,i,23.6*,64.5%*,69.5%*,i
COc1cc(C(=O)/C=C/c2cccnc2)ccc1O,i,i,i,i,11.3*,36.5%*,45.5%*,i
O=C(N/N=C/c1c[nH]c2ccccc12)c1[nH]c2ccc(Br)cc2c1-c1ccccc1,·,·,i,·,6.95*,18.0%*,28.5%*,i
Cc1ccc(C(=O)NCCNS(=O)(=O)c2ccccc2)cn1,i,i,i,i,i,·,·,·
COc1cc(/C=C(/C(=O)O)c2ccc(-c3ccccc3)cc2)cc(OC)c1OC,i,i,i,i,i,·,·,·
Cc1cc(C)nc(N2CCC(C(=O)NC3CC3)CC2)n1,i,i,i,i,i,·,·,·
Cc1onc(-c2ccccc2)c1C(=O)NC(=S)NNC(=O)c1ccncc1,i,i,i,i,i,·,·,·
N#CC1=C(N)C(C#N)(C#N)C2(C(=O)Nc3ccccc32)C2CCCC=C12 (stereo unspecified),i,i,i,i,5.4*,24.0%*,31.0%*,i
Cc1ccc(S(=O)(=O)N2CCCCC2)cc1C(=O)N(CCc1ccccc1)Cc1ccccc1,i,i,i,i,i,·,·,·
COC(=O)c1ccc(OC(=O)c2ccco2)cc1,i,i,i,i,i,·,·,·
C/C(=N\N=C(/N)SC1CC(=O)N(c2ccc(Cl)cc2)C1=O)c1cccs1 (stereo unspecified),i,i,i,i,8.72*,5.0%*,40.0%*,i
SMILES,MrgX1 allo act,MrgX1 antagonist,RGS4 pot,MrgX1 agonist,RGS4 inh,RGS4 block valid,M3R Ca ctr,M3R basal Ca ctr
O=C(NNc1ccc(Cl)nn1)c1ccc(Cl)cc1,i,i,i,i,i,·,·,·
Cc1n[nH]c(=O)c2c(NC(=O)COC(=O)/C=C/c3cccc(C(F)(F)F)c3)oc(C)c12,i,i,i,i,i,·,·,·
CCCCn1c(N)c(N(CCOC)C(=O)c2cc(-c3ccc(F)cc3)nc3ccccc23)c(=O)[nH]c1=O,i,i,i,i,i,·,·,·
CC(=O)CCc1oc2ccc(NC(C)=O)cc2c1-c1ccc(C)o1,i,i,i,i,5.31*,i,i,i
COC(=O)c1sc(N2C(=O)C(O)=C(C(=O)c3ccc(C)o3)C2c2cc(OC)ccc2OC)nc1C (stereo unspecified),i,i,i,i,7.33*,46.0%*,47.0%*,i
O=C(N/C(=C/c1ccco1)C(=O)N1CCCCCC1)c1ccccc1,i,i,i,i,i,·,·,·
Brc1ccc2c(c1)CN1CCCC1=N2,i,i,i,i,i,·,·,·
CCOC(=O)[C@@H]1[C@H]2COc3ccccc3[C@H]2N2C(=O)N(c3cccc(Cl)c3)C(=O)[C@@]12C,i,i,i,i,6.45*,36.0%*,31.5%*,i
Cc1ccccc1C(=O)Nc1nnc(-c2cccnc2)o1,i,i,i,i,i,·,·,·
CC(C)(C)C(=O)CNS(=O)(=O)c1ccc(S(=O)(=O)NC2CC2)cc1,i,i,i,i,i,·,·,·
C=CCn1c(O)c(C2=c3ccccc3=NC2=O)c2ccccc21,i,i,i,i,5.63*,12.0%*,33.0%*,22.5%*

# Bioassay records (PubChem BioAssay)
